# In paper PMC3846175 (Bioorganic & medicinal chemistry, 2013):
# Where “and” joins values, the source holds several entries; their conditions need not be identical. Identical values can stand only once. Counter-ions that a name gives are not always drawn. Like-named read-outs stand apart in the source and are kept apart here.
# Assays:
# T. b. r. STIB900 [1] = conditions: mouse, ref [10], [14], [16], [23], cited from earlier work
# T. b. brucei GVR35 [2] = conditions: mouse; po 100 mg/kg for 5 days; ref [5]; cited from earlier work
# Plasmodium falciparum K1 [3] = conditions: read-out: P. f. IC50; strain K1; comparator data; ref [10], [16]; cited from earlier work
# [4] = tested on: Trypanosoma brucei rhodesiense STIB900; conditions: read-out: T. b. r. IC50; strain STIB900; comparator data; ref [10], [16]; cited from earlier work
# T. b. r. STIB900 [5] = experiment: T. b. r. STIB900 acute mouse model; format: in vivo, Trypanosoma brucei rhodesiense
# poly(dA-dT)2 = experiment: Thermal melting; format: binding
# T. b. brucei GVR35 [6] = experiment: T. b. brucei GVR35 CNS mouse model; format: in vivo, Trypanosoma brucei brucei
# How it was run: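 Second-stage (CNS) infection model in mice with T. b. brucei GVR35. The test compound was given orally at 100 mg/kg for 5 days, and a 10-day course was also run. The comparator was diminazene, given as a single 40 mg/kg intraperitoneal dose. Survival was the endpoint. Protocols were approved by the Canton Basel-Stadt veterinary authorities.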
# Plasmodium falciparum K1 [7] = experiment: In vitro assay with P. f. K1 strain; format: cell-based; conditions: IC50 ratio
# [8] = po 100 mg/kg for 5 days, 100 mg/kg
smiles,measurement,setting,value
"N=C(N)c1ccc(-c2ccc(-c3ccc(C(=N)N)cc3)o2)cc1 [2a, furamidine]",Cures (mice that survive and are parasite free for 60 days),T. b. r. STIB900 [1]; ip 5 mg/kg daily for 4 days,1/4
same,Survival (average days of survival),T. b. r. STIB900 [1]; ip 5 mg/kg daily for 4 days,>46 days
same,Cures (mice that survive and are parasite free for 60 days),T. b. r. STIB900 [1]; ip 20 mg/kg daily for 4 days,3/4
same,Survival (average days of survival),T. b. r. STIB900 [1]; ip 20 mg/kg daily for 4 days,>57.75 days
N=C(NO)c1ccc(-c2ccc(-c3ccc(/C(N)=N\O)cc3)o2)cc1 [2b],Cures (mice that survive and are parasite free for 60 days),"T. b. r. STIB900 [1]; po 100 mg/kg daily for 4 days, 100 mg/kg",no cure and 0/4
"CONC(=N)c1ccc(-c2ccc(-c3ccc(C(=N)NOC)cc3)o2)cc1 [2c, pafuramidine]",Cures (mice that survive and are parasite free for 60 days),T. b. r. STIB900 [1]; po 10 mg/kg daily for 4 days,4/4
same,Survival (average days of survival),T. b. r. STIB900 [1]; po 10 mg/kg daily for 4 days,>60 days
same,Cures (mice that survive and are parasite free for 60 days),T. b. r. STIB900 [1]; po 25 mg/kg daily for 4 days,4/4
same,Survival (average days of survival),T. b. r. STIB900 [1]; po 25 mg/kg daily for 4 days,>60 days
same,MSD (mean survival days),T. b. brucei GVR35 [2],>167.8 days
same,No. of mice cured (survival >180 days without parasitemia relapse),T. b. brucei GVR35 [2],3/5
N=C(N)c1ccc(-c2ccc(-c3ccc(C(=N)N)cn3)o2)cc1 [3a],Cures (mice that survive and are parasite free for 60 days),T. b. r. STIB900 [1]; ip 5 mg/kg daily for 4 days,3/4
same,Survival (average days of survival),T. b. r. STIB900 [1]; ip 5 mg/kg daily for 4 days,>54.5 days
same,Cures (mice that survive and are parasite free for 60 days),T. b. r. STIB900 [1]; ip 20 mg/kg daily for 4 days,4/4
same,Survival (average days of survival),T. b. r. STIB900 [1]; ip 20 mg/kg daily for 4 days,>60 days
same,IC50,Plasmodium falciparum K1 [3],0.0065 µM
same,IC50,[4],0.0065 µM
CO/N=C(\N)c1ccc(-c2ccc(-c3ccc(/C(N)=N/OC)cn3)o2)cc1 [3c],Cures (mice that survive and are parasite free for 60 days),T. b. r. STIB900 [1]; po 25 mg/kg daily for 4 days,4/4
same,Survival (average days of survival),T. b. r. STIB900 [1]; po 25 mg/kg daily for 4 days,>60 days
same,MSD (mean survival days),T. b. brucei GVR35 [2],>180 days
same,No. of mice cured (survival >180 days without parasitemia relapse),T. b. brucei GVR35 [2],5/5
N=C(N)c1ccc(-c2ccc(-c3ccc(C(=N)N)cn3)o2)nc1 [4a],Cures (mice that survive and are parasite free for 60 days),T. b. r. STIB900 [1]; ip 5 mg/kg daily for 4 days,3/4
same,Survival (average days of survival),T. b. r. STIB900 [1]; ip 5 mg/kg daily for 4 days,>49.5 days
same,Cures (mice that survive and are parasite free for 60 days),T. b. r. STIB900 [1]; ip 20 mg/kg daily for 4 days,4/4
same,Survival (average days of survival),T. b. r. STIB900 [1]; ip 20 mg/kg daily for 4 days,>60 days
same,IC50,Plasmodium falciparum K1 [3],0.083 µM
same,IC50,[4],0.021 µM
CO/N=C(\N)c1ccc(-c2ccc(-c3ccc(/C(N)=N/OC)cn3)o2)nc1 [4c],Cures (mice that survive and are parasite free for 60 days),T. b. r. STIB900 [1]; po 25 mg/kg daily for 4 days,2/4
same,Survival (average days of survival),T. b. r. STIB900 [1]; po 25 mg/kg daily for 4 days,>42 days
same,MSD (mean survival days),T. b. brucei GVR35 [2],>180 days
same,No. of mice cured (survival >180 days without parasitemia relapse),T. b. brucei GVR35 [2],5/5
"N=C(N)c1ccc(-c2cncc(-c3ccc(C(=N)N)cc3F)n2)c(F)c1 [15b, 2,6-Di-(4′-amidino-2′-fluorophenyl)pyrazine hydrochloride]",Cures (mice that survive and are parasite free for 60 days),T. b. r. STIB900 [5]; ip 5 mg/kg daily for 4 days,no cures
"N=C(N)c1ccc(-c2cncc(-c3ccc(C(=N)N)cn3)n2)cc1 [19a, 2-(4′-amidinophenyl)-6-(5′-amidinopyridin-2′-yl)pyrazine hydrochloride]",Decrease in ΔTm value relative to parent compound 10,poly(dA-dT)2,2 °C
"N=C(N)c1ccc(-c2cncc(-c3ccc(C(=N)N)cn3)n2)nc1 [23a, 2,6-Di-(5′-amidinopyridin-2′-yl)pyrazine hydrochloride]",Decrease in ΔTm value relative to parent compound 10,poly(dA-dT)2,3.9 °C
"N=C(N)c1ccc(-c2cncc(-c3ccc(C(=N)N)nc3)n2)cn1 [23b, 2,6-Di-(2′-amidinopyridin-5′-yl)pyrazine hydrochloride]",Decrease in ΔTm value relative to parent compound 10,poly(dA-dT)2,3.0 °C
"N/C(=N\O)c1ccc(-c2cncc(-c3ccc(/C(N)=N\O)nc3)n2)cn1 [24b, 2,6-Di-(2′-N-hydroxyamidinopyridin-5′-yl)pyrazine hydrochloride]",Cures (mice that survive and are parasite free for 60 days),T. b. r. STIB900 [5]; po 25 mg/kg daily for 4 days,cures of all mice
same,MSD (mean survival days),T. b. brucei GVR35 [6]; po 100 mg/kg for 5 days,67.2 days
same,No. of mice cured (survival >180 days without parasitemia relapse),T. b. brucei GVR35 [6]; [8],not curative and 0/5
"CO/N=C(\N)c1ccc(-c2cncc(-c3ccc(/C(N)=N\OC)cn3)n2)nc1 [25a, 2,6-Di-(5′-N-methoxyamidinopyridin-2′-yl)pyrazine hydrochloride]",MSD (mean survival days),T. b. brucei GVR35 [6]; po 100 mg/kg for 5 days,95.2 days
same,No. of mice cured (survival >180 days without parasitemia relapse),T. b. brucei GVR35 [6]; [8],not curative and 0/5
N=C(N)c1ccc(-c2cnc(-c3ccc(C(=N)N)cc3)cn2)cc1 [compound 6],Cures (mice that survive and are parasite free for 60 days),"T. b. r. STIB900 [1]; ip 5 mg/kg daily for 4 days, 5 mg/kg",no cure and 0/4
same,IC50,Plasmodium falciparum K1 [3],0.0004 µM
same,IC50,[4],0.018 µM
"N=C(N)c1ccc(-c2cncc(-c3ccc(C(=N)N)cc3)n2)cc1 [compound 10, 2,6-Di-(4′-amidinophenyl)pyrazine hydrochloride]",Fold less potent than 6 against P. f.,Plasmodium falciparum K1 [7],25 fold
"N/C(=N\O)c1ccc(-c2cncc(-c3ccc(/C(N)=N/O)cc3)n2)cc1 [compound 11, 2,6-Di-(4′-N-hydroxyamidinophenyl)pyrazine hydrochloride]",Cures (mice that survive and are parasite free for 60 days),T. b. r. STIB900 [5]; po 25 mg/kg daily for 4 days,cures of all mice
same,No. of mice cured (survival >180 days without parasitemia relapse),T. b. brucei GVR35 [6]; [8],no cures and 0/5
"CO/N=C(\N)c1ccc(-c2cncc(-c3ccc(/C(N)=N\OC)cc3)n2)cc1 [compound 12, 2,6-Di-(4′-N-methoxyamidinophenyl)pyrazine hydrochloride]",No. of mice cured (survival >180 days without parasitemia relapse),T. b. brucei GVR35 [6]; po 100 mg/kg for 5 days,2/5
same,No. of mice cured (survival >180 days without parasitemia relapse),T. b. brucei GVR35 [6]; po 100 mg/kg for 10 days,3/4
